Reference: ChEMBL document CHEMBL3120102, “Structure-based design, synthesis and biological evaluation of novel anthra[1,2-d]imidazole-6,11-dione homologues as potential antitumor agents” (2013)

Assays:
Assay type in all cases: functional
MDA-MB-468 = assay: Cytotoxicity against human MDA-MB-468 cells assessed as cell growth at 10 uM after 48 hrs by SRB assay; settings: MDA-MB-468, 48 h, read-out: Activity
Outline: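 First stage of the NCI 60 human tumour cell line screen: a single dose is tested against every line. Cell growth is read as cellular protein by sulforhodamine B colorimetry after 48 h of drug exposure, with reference to a time-zero control and to untreated plates.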

DU-145 = assay: Cytotoxicity against human DU145 cells assessed as growth inhibition after 48 hrs by SRB assay
Outline: (§1)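 NCI 60-cell-line five-dose screen at […]. Drug exposure was 48 h, followed by sulforhodamine B protein staining. GI50, TGI and LC50 were calculated against a time-zero control and untreated plates, with dose–response curves plotted from log10 concentration.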

SK-OV-3 = assay: Cytotoxicity against human SKOV3 cells assessed as growth inhibition after 48 hrs by SRB assay
Outline: (§2)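 NCI 60-cell-line screen, five-dose stage: each cell line exposed for 48 h to five concentrations spanning five log steps; cellular protein measured by sulforhodamine B colorimetry. A time-zero cell control and plates without drug are used to derive GI50, TGI and LC50 from log-concentration dose-response curves.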

[1] = (§3) Cytotoxicity against human NCI-ADR-RES cells assessed as growth inhibition after 48 hrs by SRB assay; outline: as §2
NCI/ADR-RES = assay: as §3; outline: as §2
OVCAR-8 = assay: Cytotoxicity against human OVCAR8 cells assessed as growth inhibition after 48 hrs by SRB assay; outline: as §2
[2] = (§4) Cytotoxicity against human OVCAR5 cells assessed as growth inhibition after 48 hrs by SRB assay; settings: OVCAR-5, 48 h; outline: as §2
OVCAR-5 = assay: as §4; outline: as §2
OVCAR-3 = assay: Cytotoxicity against human OVCAR3 cells assessed as growth inhibition after 48 hrs by SRB assay; outline: as §2
UACC-62 = assay: Cytotoxicity against human UACC62 cells assessed as growth inhibition after 48 hrs by SRB assay
Outline: (§5)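 NCI 60-cell-line screen, two stages. Five-dose testing at […]. Cellular protein measured by sulforhodamine B colorimetry after 48 h drug exposure. A time-zero control and drug-free plates are used to derive GI50, TGI and LC50 from dose-response curves plotted as log10 concentration per cell line.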

[3] = (§6) Cytotoxicity against human UACC257 cells assessed as growth inhibition after 48 hrs by SRB assay; settings: UACC-257, 48 h; outline: as §5
UACC-257 = assay: as §6; outline: as §5
Malme-3M = assay: Cytotoxicity against human MALME-3M cells assessed as growth inhibition after 48 hrs by SRB assay; outline: as §1
LOX IMVI = assay: Cytotoxicity against human LOXIMVI cells assessed as growth inhibition after 48 hrs by SRB assay; outline: as §1
U-251 = assay: Cytotoxicity against human U251 cells assessed as growth inhibition after 48 hrs by SRB assay; outline: as §5
SF-539 = assay: Cytotoxicity against human SF539 cells assessed as growth inhibition after 48 hrs by SRB assay; outline: as §2
SF-268 = assay: Cytotoxicity against human SF268 cells assessed as growth inhibition after 48 hrs by SRB assay; outline: as §2
SW-620 = assay: Cytotoxicity against human SW620 cells assessed as growth inhibition after 48 hrs by SRB assay; outline: as §5
HT-29 = assay: Cytotoxicity against human HT-29 cells assessed as growth inhibition after 48 hrs by SRB assay; outline: as §1
COLO 205 = assay: Cytotoxicity against human COLO205 cells assessed as growth inhibition after 48 hrs by SRB assay; outline: as §1
NCI-H522 = assay: Cytotoxicity against human NCI-H522 cells assessed as growth inhibition after 48 hrs by SRB assay; outline: as §2
NCI-H460 = assay: Cytotoxicity against human NCI-H460 cells assessed as growth inhibition after 48 hrs by SRB assay; outline: as §2
NCI-H322M = assay: Cytotoxicity against human NCI-H322M cells assessed as growth inhibition after 48 hrs by SRB assay; outline: as §2
NCI-H226 = assay: Cytotoxicity against human NCI-H226 cells assessed as growth inhibition after 48 hrs by SRB assay; outline: as §2
[4] = (§7) Cytotoxicity against human EKVX cells assessed as growth inhibition after 48 hrs by SRB assay; outline: as §1
EKVX = assay: as §7; outline: as §1
RPMI-8226 = assay: Cytotoxicity against human RPMI8226 cells assessed as growth inhibition after 48 hrs by SRB assay; outline: as §2
CCRF-CEM = assay: Cytotoxicity against human CCRF-CEM cells assessed as growth inhibition after 48 hrs by SRB assay; outline: as §1

Which growth at 10 µM (MDA-MB-468) does the source give for `O=C1c2ccccc2C(=O)c2c1ccc1nc3n(c21)CCS3` here?
The growth at 10 µM was 69.7%.

Which results are given for `O=C1c2ccccc2C(=O)c2c1ccc1nc(SCCN3CCCC3)[nH]c21`?
growth inhibition (GI) (DU-145): Dose-dependent effect; GI50 (DU-145; DU-145, 48 h): 3.42 µM; TGI (DU-145; DU-145, 48 h): 14.9 µM; CC50 (DU-145; DU-145, 48 h, read-out: LC50 (the source's name)): 39.6 µM; growth inhibition (GI) (SK-OV-3): Dose-dependent effect; GI50 (SK-OV-3; SK-OV-3, 48 h): 10.5 µM; LC50 (concentration killing 50% of cells present at time zero) (SK-OV-3; SK-OV-3, 48 h): 54 µM; TGI (SK-OV-3; SK-OV-3, 48 h): 23.8 µM; GI50 [1]: 6.98 µM; LC50 (concentration causing 50% net cell kill) [1]: > 100 µM; TGI [1]: 33.7 µM; growth inhibition (GI) (NCI/ADR-RES): Dose-dependent effect; growth inhibition (GI) (OVCAR-8): Dose-dependent effect; GI50 (OVCAR-8; OVCAR-8, 48 h): 6.38 µM; LC50 (OVCAR-8; OVCAR-8, 48 h): > 100 µM; TGI (OVCAR-8; OVCAR-8, 48 h): 30.4 µM; GI50 [2]: 15.5 µM; LC50 [2]: 55.8 µM; TGI [2]: 29.4 µM; growth inhibition (GI) (OVCAR-5): Dose-dependent effect; growth inhibition (GI) (OVCAR-3): Dose-dependent effect; GI50 (OVCAR-3; OVCAR-3, 48 h): 2.76 µM; LC50 (50% lethal concentration) (OVCAR-3; OVCAR-3, 48 h): 35.6 µM; TGI (OVCAR-3; OVCAR-3, 48 h): 11.1 µM; growth inhibition (GI) (UACC-62): Dose-dependent effect; GI50 (UACC-62; UACC-62, 48 h): 15.8 µM; LC50 (UACC-62; UACC-62, 48 h): 57.4 µM; TGI (UACC-62; UACC-62, 48 h): 30.1 µM; GI50 [3]: 18 µM; LC50 [3]: 56.8 µM; TGI [3]: 31.9 µM; growth inhibition (GI) (UACC-257): Dose-dependent effect; GI50 (Malme-3M): 14 µM; TGI (Malme-3M): 28.8 µM; growth inhibition (GI) (Malme-3M): Dose-dependent effect; CC50 (Malme-3M; read-out: LC50 (the source's name)): 59.4 µM; GI50 (LOX IMVI): 1.43 µM; LC50 (LOX IMVI): 6.25 µM; TGI (LOX IMVI): 2.99 µM; growth inhibition (GI) (LOX IMVI): Dose-dependent effect; growth inhibition (GI) (U-251): Dose-dependent effect; GI50 (U-251; U-251, 48 h): 6.84 µM; TGI (U-251; U-251, 48 h): 20.3 µM; CC50 (U-251; U-251, 48 h, read-out: LC50 (the source's name)): 47.1 µM; growth inhibition (GI) (SF-539): Dose-dependent effect; GI50 (SF-539; SF-539, 48 h): 6.79 µM; TGI (SF-539; SF-539, 48 h): 20.2 µM; CC50 (SF-539; SF-539, 48 h, read-out: LC50 (the source's name)): 47.4 µM; growth inhibition (GI) (SF-268): Dose-dependent effect; GI50 (SF-268; SF-268, 48 h): 9.54 µM; LC50 (concentration killing 50% of cells relative to time zero) (SF-268; SF-268, 48 h): 52.9 µM; TGI (SF-268; SF-268, 48 h): 22.8 µM; growth inhibition (GI) (SW-620): Dose-dependent effect; GI50 (SW-620; SW-620, 48 h): 1.94 µM; LC50 (SW-620; SW-620, 48 h): 19.7 µM; TGI (SW-620; SW-620, 48 h): 5.09 µM; growth inhibition (GI) (HT-29): Dose-dependent effect; GI50 (HT-29; HT-29, 48 h): 1.81 µM; TGI (HT-29; HT-29, 48 h): 4.66 µM; CC50 (HT-29; HT-29, 48 h, read-out: LC50 (the source's name)): 15.2 µM; growth inhibition (GI) (COLO 205): Dose-dependent effect; GI50 (COLO 205; COLO 205, 48 h): 3.07 µM; LC50 (COLO 205; COLO 205, 48 h): 58.6 µM; TGI (COLO 205; COLO 205, 48 h): 16.7 µM; growth inhibition (GI) (NCI-H522): Dose-dependent effect; TGI (NCI-H522; NCI-H522, 48 h): 32.5 µM; growth inhibition (GI) (NCI-H460): Dose-dependent effect; TGI (NCI-H460; NCI-H460, 48 h): 4.77 µM; TGI (NCI-H322M): 21.4 µM; growth inhibition (GI) (NCI-H322M): Dose-dependent effect; growth inhibition (GI) (NCI-H226): Dose-dependent effect; TGI (NCI-H226; NCI-H226, 48 h): 36.6 µM; TGI [4]: 26.5 µM; growth inhibition (GI) (EKVX): Dose-dependent effect; growth inhibition (GI) (RPMI-8226): Dose-dependent effect; GI50 (RPMI-8226; RPMI-8226, 48 h): 1.79 µM; LC50 (concentration causing 50% net cell kill) (RPMI-8226; RPMI-8226, 48 h): 15.4 µM; TGI (RPMI-8226; RPMI-8226, 48 h): 4.31 µM; GI50 (CCRF-CEM): 3.34 µM; LC50 (CCRF-CEM): 62.8 µM; TGI (CCRF-CEM): 15.6 µM; growth inhibition (GI) (CCRF-CEM): Dose-dependent effect; growth at 10 µM (MDA-MB-468): 67.9%
